We go through seven molecules from publication PMC3424550 (Nucleic Acids Research, 2012).

In data set [1] the target is T1, E. coli RNAP TEC (Escherichia coli, UniProt P0A8T7+P0A8V2). Kind of data set: Time-resolved nucleotide addition. The following applies: i − 7 6-MI TECs; 200 µM NTP, 25°C. Format: biochemical.
In data set [2] the target is GMP-extended TEC (TEC17), E. coli RNAP (Escherichia coli, UniProt P0A8T7+P0A8V2). It is filed as binding.
The test system of data set [3] is TEC. The following applies: absence of the next incoming substrate NTP; cited from earlier work.
Data set [4] concerns the target T1, E. coli RNAP TEC. Kind of data set: PPi release, coupled PPase / MDCC-PBP stopped-flow assay. It is filed as biochemical.
In data set [5] the test system is RNAP. The note with it: cited from earlier work.
Data set [6] addresses TEC assembled using β′M932A RNAP (Escherichia coli, UniProt P0A8T7+P0A8V2, M932A). Kind of data set: Equilibrium TGT titration of extended TECs, β′M932A RNAP. Format: binding. An outline of the steps: (§1)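 E. coli RNAP TECs (template strand limiting at 1 µM) on a synthetic scaffold, with 6-MI or 2-AP in the template or 2-AP added at the RNA 3′ end. Extended 10 min at 25°C in TB10 (pH 7.5) with 5 µM substrate and 0.2 nM yeast PPase. TGT added afterwards, 5 min more. Emission peaks: 6-MI 420 nm (ex 340), 2-AP 375 nm (ex 330). KTGT from a dissociation-equilibrium fit; errors are SD of best-fit estimates.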

The target of data set [7] is TEC assembled using β′H936A RNAP (Escherichia coli, UniProt P0A8T7+P0A8V2, H936A). Kind of data set: Equilibrium TGT titration of extended TECs, β′H936A RNAP. Format: binding. The following applies: β′His936 substituted with alanine. An outline of the steps: as §1
In data set [8] the target is TEC assembled with wild-type E. coli RNAP (Escherichia coli, UniProt P0A8T7+P0A8V2). Nature of the data set: Equilibrium TGT titration of extended TECs, fluorescence of base analogs. Format: binding. An outline of the steps:
as §1

Data set [9] deals with β′N458D TEC (Escherichia coli, UniProt P0A8T7+P0A8V2, N458D). Kind of data set: Equilibrium TGT titration of extended TECs, β′N458D RNAP. It is filed as binding. The following applies: AMP-extended β′N458D TEC. An outline of the steps:
as §1

Data set [10] has as its target T1, E. coli RNAP TEC. Format: biochemical. The following applies: time-resolved, saturating TGT (5 µM).
In data set [11] the test system is ΔTL RNAP TEC. Nature of the data set: Equilibrium TGT titration of extended TECs, ΔTL RNAP. Format: binding, Escherichia coli. The following applies: AMP-extended TEC, TL domain replaced by a two-alanine linker. An outline of the steps: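 Two-alanine-linker ΔTL RNAP TECs (template strand limiting at 1 µM) with a base-analog fluorophore in the template. Extended 1.5 h at 25°C in TB10 (pH 7.5) with 5 µM substrate and 0.2 nM yeast PPase. TGT added post-catalytically for 5 min more. Fluorescence taken at the emission peak: 6-MI 420 nm (ex 340) or 2-AP 375 nm (ex 330). Titration fitted to dissociation-equilibrium equations.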

The target in data set [12] is TEC assembled using β′R933A RNAP (Escherichia coli, UniProt P0A8T7+P0A8V2, R933A). Nature of the data set: Equilibrium TGT titration of extended TECs, β′R933A RNAP. It is filed as binding. The following applies: β′Arg933 substituted with alanine. An outline of the steps:
as §1

Bounds are passed on as bounds.

In the case of `Nc1ncnc2c1ncn2[C@@H]1O[C@H](COP(=O)(O)O)[C@@H](O)[C@H]1O` [AMP], the “nucleotide addition, half-life” value in [1] is ~0.02 s.
Same read-out and setting: the value for `Nc1ccn([C@@H]2O[C@H](COP(=O)(O)O)[C@@H](O)[C@H]2O)c(=O)n1` [CMP] was ~0.008 s.
Consider `Nc1ccn([C@@H]2O[C@H](COP(=O)(O)CP(=O)(O)OP(=O)(O)O)[C@@H](O)[C@H]2O)c(=O)n1` [CMPcPP, cytidine-5′-[(α,β)-methyleno]triphosphate], for which, in data set [2], the “decrease in fluorescence upon CMPcPP binding to the TEC” value is listed as ~15% and the “effect on fluorescence in the absence of TGT” value is recorded as “failed to increase fluorescence”. For the same molecule, in [2] (templated CMPcPP), the “effect on TGT action” value was “able to counter the effect of TGT”.
For `Nc1nc2c(ncn2[C@@H]2O[C@H](COP(=O)(O)O)[C@@H](O)[C@H]2O)c(=O)[nH]1` [GMP], the “nucleotide addition, half-life” value in data set [1] was ~0.02 s.
For `O=P(O)(O)OP(=O)(O)O` [PPi, pyrophosphate], the “rate of PPi release from the TEC” value was 2.9 s⁻¹ in data set [3] and 120 s⁻¹ in data set [4] (same TEC as Johnson et al., PPase-MDCC-PBP method). Moreover, the “PPi to MDCC-PBP·Pi conversion rate” value in [4] (10 µM PPase) was determined as 120 s⁻¹.
Take `CC(=O)O[C@@H]1[C@H](N)[C@@H](OP(=O)(O)O)[C@@]2(C(=O)O)CS[C@@](O)(C(N)=O)[C@@H]1O2` [TGT, tagetitoxin]: the effect on pyrophosphorolysis result in [5] was “strongly inhibit”. Also, the “quenching of the fluorescence of 3′ RNA 2-AP by TGT” value in [6] (2-AP ribonucleoside monophosphate-extended β′M932A TEC) was “did not quench”; in [8] (2-AP ribonucleoside monophosphate-extended TEC, wild-type) it was 2 fold. The “apparent KTGT relative to wild-type TEC” value in data set [6] (β′M932A TEC, higher) worked out at 5 fold. The “increase in KTGT relative to wild-type” value in [7] and in data set [12] was > 7 fold throughout. For the same molecule, the “increase of apparent TGT binding constant relative to rNMP-extended TECs” value in [8] (TECs lacking a 2′-OH group at the RNA 3′ end) is ~10 fold. The “increase in KTGT relative to rNMP-extended TECs” value in data set [8] (TECs lacking a 3′ OH group at the RNA 3′ end) is on record as “approximately 5 fold”. Also, the “effect on translocation state of extended TECs” value in [8] (TGT added post-catalytically) is “quantitatively moves extended TECs into the pre-translocated state”. For the same molecule, the “move into the pre-translocated state at saturating TGT concentrations” value in [9] was ≤ 20%. The “effect on forward translocation” value in [10] is “does not affect the rate of forward translocation”. Moreover, the “response of TEC to TGT action” value in data set [11] is on record as “completely resistant”.
`O=c1ccn([C@@H]2O[C@H](COP(=O)(O)O)[C@@H](O)[C@H]2O)c(=O)[nH]1` [UMP]: the “nucleotide addition, half-life” value in data set [1] is ~0.02 s.
